Measured values from ChEMBL document CHEMBL1142511, “[(18)F]-labeled isoindol-1-one and isoindol-1,3-dione derivatives as potential PET imaging agents for detection of beta-amyloid fibrils” (Bioorg Med Chem Lett, 2008).
pKi: −log10 of the molar value.

assay: Displacement of [125I]TZDM from amyloid beta 1 to 42 aggregates
Procedure, shortened: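 Competitive binding against aggregated Aβ1–42 with [125I]TZDM as radioligand. Non-specific binding defined with 2 µM thioflavin T. Incubated 3 h at room temperature. Bound and free radioactivity separated by vacuum filtration through GF/B filters, followed by two washes with 10% EtOH at room temperature. IC50 converted to Ki by the Cheng–Prusoff equation.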

Row | SMILES | pKi
1 | CNc1ccc(-c2nc3ccc(O)cc3s2)cc1 [PITTSBURGH COMPOUND B UNLABELLED] | 9.11
2 | Nc1ccc(N2Cc3cc(OCCF)ccc3C2=O)cc1 | 9.21
3 | CNc1ccc(N2Cc3cc(OCCF)ccc3C2=O)cc1 | 9.04
4 | CN(C)c1ccc(N2Cc3cc(OCCCF)ccc3C2=O)cc1 | 9.15
5 | Nc1ccc(N2C(=O)c3ccc(OCCCF)cc3C2=O)cc1 | 9.13
6 | CN(C)c1ccc(N2C(=O)c3ccc(OCCCF)cc3C2=O)cc1 | 9.07
7 | CN(C)c1ccc(N2C(=O)c3ccc(OCCF)cc3C2=O)cc1 | 9.16
8 | CNc1ccc(N2C(=O)c3ccc(OCCCF)cc3C2=O)cc1 | 9.11

Continued by rising pKi, values first:

Row | pKi | SMILES
9 | 9.22 | CNc1ccc(N2C(=O)c3ccc(OCCF)cc3C2=O)cc1
10 | 9.23 | Nc1ccc(N2C(=O)c3ccc(OCCF)cc3C2=O)cc1
11 | 9.29 | CNc1ccc(N2Cc3cc(OCCCF)ccc3C2=O)cc1
12 | 9.40 | Nc1ccc(N2Cc3cc(OCCCF)ccc3C2=O)cc1
13 | 9.52 | CN(C)c1ccc(N2Cc3cc(OCCF)ccc3C2=O)cc1
